Assay results published in ChEMBL document CHEMBL5137045, “Discovery of 2-(furan-2-ylmethylene)hydrazine-1-carbothioamide derivatives as novel inhibitors of SARS-CoV-2 main protease” (Eur J Med Chem, 2022).
The source made the active and inactive calls. The rule behind the calls is not given here.

Key:
[1] = biological target: T1, Replicase polyprotein 1ab (Severe acute respiratory syndrome coronavirus 2, UniProt P0DTD1); assay: Inhibition of SARS CoV-2 main protease using DABCYL-KTSAVLQSGFRKM-E(EDANS)-NH2 as substrate preincubated for 30 mins followed by substrate addition and measured after 20 mins
[2] = biological target: Replicase polyprotein 1ab (Severe acute respiratory syndrome coronavirus 2) (UniProt P0DTD1); assay: Inhibition of SARS CoV-2 main protease at 50 uM using DABCYL-KTSAVLQSGFRKM-E(EDANS)-NH2 as substrate preincubated for 30 mins followed by substrate addition and measured after 20 mins relative to control; conditions: time 50.0 min
How it was run: (§1)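 FRET protease assay in 40 mM PBS, 100 mM NaCl, 1 mM EDTA, 0.1% Triton, pH 7.3. M^pro (0.5 μM) was preincubated with inhibitor 30 min at room temperature, then 20 μM substrate was added. Cleavage fluorescence (ex 360/em 460 nm) was read for 20 min. This covers preliminary screening and IC50; IC50 from Hill1 fit.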

[3] = biological target: T1, Replicase polyprotein 1ab; assay: Binding affinity to SARS-CoV-2 main protease assessed as dissociation constant by SPR analysis
How it was run: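 SPR with M^pro immobilised and an empty first flow channel as reference. Compounds were injected for 60 s at 0.2–100 μM for binding (50 μM for screening). Dissociation was followed for 100–200 s at 30 μL/min. […] K_D came from a 1:1 kinetic binding fit.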

Procathepsin L = Procathepsin L (Homo sapiens, UniProt P07711); assay: Inhibition of human Cathepsin L using Ac-FR-AFC as fluorescent substrate preincubated for 15 mins followed by substrate addition and measured after 30 mins by fluorescent microplate reader analysis
[4] = (§2) Cytotoxicity against African green monkey Vero cells assessed as reduction in cell viability measured after 48 hrs by MTT assay; format: toxicity, cell-based; conditions: chlorocebus sabaeus, Vero cells
How it was run: (§3)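 MTT viability assay. Vero cells were kept in MEM and MDCK cells in DMEM, each with 10% FBS and 100 U/mL penicillin/streptomycin, humidified, 5% CO2. Cells were seeded, incubated 18 h, then given compound; vehicle served as blank.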

MDCK = assay: Cytotoxicity against MDCK cells assessed as reduction in cell viability incubated for 48 hrs by MTT assay; format: toxicity, cell-based, Canis lupus familiaris; conditions: dog; how it was run: as §3
[5] = biological target: T1, Replicase polyprotein 1ab; assay: Inhibition of SARS CoV-2 main protease using DABCYL-KTSAVLQSGFRKM-E(EDANS)-NH2 as substrate preincubated for 30 mins followed by substrate addition; how it was run: as §1
[6] = biological target: Replicase polyprotein 1ab (Severe acute respiratory syndrome coronavirus 2) (UniProt P0DTD1); assay: Reversible inhibition of SARS CoV-2 main protease at 100 uM incubated for 180 mins by ultrafiltration assay
How it was run: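 Reversibility: 10 μM M^pro was incubated with 100 μM inhibitor for 180 min and split into four portions, each ultrafiltered a different number of times. Each round added an equal volume of assay buffer, 5 min, 4 °C, 12,000 rpm. Retained protease was diluted to 0.5 μM and assayed for activity; three replicates averaged.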

Vero = assay: as §2; format: toxicity, cell-based; conditions: chlorocebus sabaeus, vero, 48 h; how it was run: as §3
[7] = biological target: Replicase polyprotein 1ab (Severe acute respiratory syndrome coronavirus 2) (UniProt P0DTD1); assay: Covalent binding affinity to SARS CoV-2 main protease at 15 uM incubated for 3 hrs by Quadrupole-TOF LC-MS/MS analysis
How it was run: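 Protease (2 μM) was co-incubated with 15 μM inhibitor on ice for 3 h. The complex was run on Q-TOF LC-MS/MS, and raw mass signal was deconvoluted to give total protein mass.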

[8] = biological target: T1, Replicase polyprotein 1ab; assay: Inhibition of SARS CoV-2 main protease using DABCYL-KTSAVLQSGFRKM-E(EDANS)-NH2 as substrate preincubated for 180 mins followed by substrate addition
How it was run: (§4)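 Time-dependence: M^pro was preincubated with various inhibitor concentrations for different times at room temperature before fluorogenic substrate addition. Activity was read as in the standard FRET assay.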

[9] = biological target: T1, Replicase polyprotein 1ab; assay: Inhibition of SARS CoV-2 main protease using DABCYL-KTSAVLQSGFRKM-E(EDANS)-NH2 as substrate preincubated for 5 mins followed by substrate addition; how it was run: as §4
[10] = biological target: Replicase polyprotein 1ab (Severe acute respiratory syndrome coronavirus 2) (UniProt P0DTD1); assay: Non-competitive inhibition of SARS CoV-2 main protease using DABCYL-KTSAVLQSGFRKM-E(EDANS)-NH2 as substrate at varying concentrations preincubated for 3 hrs followed by substrate addition by Lineweaver-burk plot analysis
How it was run: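 Kinetics: 0.5 μM M^pro was preincubated 3 h with DMSO or inhibitor, then varying fluorogenic substrate concentrations started the reaction. Three replicates, curve-fitted.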

Chain of Procathepsin L (P07711 whole entry): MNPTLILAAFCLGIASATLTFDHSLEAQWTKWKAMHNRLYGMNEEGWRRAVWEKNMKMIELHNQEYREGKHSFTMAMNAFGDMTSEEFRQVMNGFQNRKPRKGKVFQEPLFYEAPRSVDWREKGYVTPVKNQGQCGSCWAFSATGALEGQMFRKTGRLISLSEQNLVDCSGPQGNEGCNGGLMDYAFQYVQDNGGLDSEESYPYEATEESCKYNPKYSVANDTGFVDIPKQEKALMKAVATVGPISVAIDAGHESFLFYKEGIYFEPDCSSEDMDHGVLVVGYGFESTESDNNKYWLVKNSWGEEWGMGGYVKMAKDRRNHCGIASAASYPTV

| Compound | IC50 [1] [µM] | inhibition [2] [%] | other results |
| --- | --- | --- | --- |
| NC(=S)N/N=C/c1ccc(-c2cnc3ccccc3c2)o1 | 10.3 | 88.9 |  |
| NC(=S)N/N=C/c1ccc(-c2ccc(C(=O)O)cc2)s1 | 5.78 | 95.1 |  |
| N#Cc1cc(-c2ccc(/C=N/NC(N)=S)o2)ccc1O | 4.14 | 107 |  |
| COc1ccc(-c2ccc(/C=N/NC(N)=S)o2)cc1OC | 5.81 | 102 |  |
| NC(=S)N/N=C/c1ccc(-c2ccc([N+](=O)[O-])cc2)o1 | 9.69 | 81.1 |  |
| NC(=S)N/N=C/c1ccc(-c2cccc(C(=O)O)c2Cl)o1 | 40.6 | 84.4 |  |
| NC(=S)N/N=C/c1ccc(-c2ccc(S(N)(=O)=O)cc2)o1 | 5.39 | 98.5 |  |
| NC(=S)N/N=C/c1cccc(-c2ccc(C(=O)O)cc2)c1 | 5.44 | 99.2 |  |
| Cc1cc([N+](=O)[O-])c(-c2ccc(/C=N/NC(=O)c3nonc3N)o2)cc1Cl | 25 | 70.9 |  |
| NC(=S)N/N=C/c1ccc(-c2cccc(C(=O)O)c2)o1 | 10.9 | 85.1 |  |
| NC(=S)N/N=C/c1ccc(-c2cccc([N+](=O)[O-])c2)o1 | 8.08 | 81.6 |  |
| NC(=S)N/N=C/c1ccc(-c2ccc3cccnc3c2)o1 | 10.4 | 92.3 |  |
| Cc1cc(-c2ccc(/C=N/NC(=O)Cn3nnnc3N)o2)c([N+](=O)[O-])cc1C | 17.5 | 86 |  |
| Nc1nonc1-c1nc2ccccc2n1CC(=O)N/N=C/c1ccc(-c2cccc(C(=O)O)c2)o1 | 21.3 | 65 | Kd [3]: 27.7 µM |
| NC(=O)c1ccc(-c2ccc(/C=N/NC(N)=S)o2)cc1 | 4 | 94.2 |  |
| NC(=S)N/N=C/c1ccc(Cc2ccccc2)o1 | 1.55 | 100 | IC50 (Procathepsin L): 8.09 µM; CC50 at 48 h [4]: 100 µM; CC50 (MDCK): > 100 µM |
| NC(=S)N/N=C/c1ccc(-c2ccc(Cl)c(C(=O)O)c2)o1 | 25.4 | 93.6 |  |
| Cc1c(NC(=S)N/N=C/c2ccc(-c3ccc([N+](=O)[O-])cc3)o2)c(=O)n(-c2ccccc2)n1C | 10.8 | 95 |  |
| NC(=S)N/N=C/c1ccc(-c2ccncc2)o1 | 7.09 | 95.4 |  |
| NC(=S)N/N=C/c1ccc(-c2ccccc2)o1 | 4.05 | 100 |  |
| NC(=S)N/N=C/c1ccc(-c2cc(C(=O)O)ccc2Cl)o1 | 10 | 97.2 |  |
| NC(=S)N/N=C/c1cc(-c2ccc(C(=O)O)cc2)co1 | 24.6 | 90.9 |  |
| NC(=S)N/N=C/c1ccc(-c2ccc(F)nc2)o1 | 8.76 | 97.4 |  |
| NC(=S)N/N=C/c1ccc(-c2ccc(C(=O)O)cc2F)o1 | 8.14 | 101 |  |
| Cc1cc(C(=O)O)ccc1-c1ccc(/C=N/NC(N)=S)o1 | 4.69 | 98.5 |  |
| NC(=S)N/N=C/c1ccc(-c2ccc(O)c(C(=O)O)c2)o1 | 9.09 | 115 |  |
| NC(=S)N/N=C/c1ccc(-c2ccc(C(=O)O)c(Cl)c2)o1 | 32.5 | 89 |  |
| NC(=S)N/N=C/c1ccc(-c2ccc(C(=O)O)cc2)o1 | 17.5 | 89.4 |  |
| NC(=S)N/N=C/c1ccc(-c2ccc(C(=O)O)c(O)c2)o1 | 1.57 | 102 | IC50 [5]: 6.18 µM; inhibition [6]: Active; IC50 (Procathepsin L): 16.3 µM; CC50 (Vero): > 100 µM; CC50 (MDCK): > 100 µM; Activity [7]: Active; IC50 [8]: 0.85 µM; IC50 [9]: 42.8 µM; inhibition [10]: Active |
